The source of these data is article PMC4618315 (Nature, 2015).

By Kd is commonly meant the free concentration of one partner at which half of the binding sites on the other are occupied at equilibrium, for simple one-to-one binding. Low values mean higher affinity, high ones lower affinity.

Residue numbers refer to the chain shown, from its start.

Format in all cases: binding
Assay [1] deals with T1, rGLUT5 (rat GLUT5 deglycosylation mutant N50Y, "WT") (Rattus norvegicus, UniProt P43427, A285T/N50Y/T452S).
T1 sequence (P43427 with tags, fused parts or gaps N50Y/A285T/T452S): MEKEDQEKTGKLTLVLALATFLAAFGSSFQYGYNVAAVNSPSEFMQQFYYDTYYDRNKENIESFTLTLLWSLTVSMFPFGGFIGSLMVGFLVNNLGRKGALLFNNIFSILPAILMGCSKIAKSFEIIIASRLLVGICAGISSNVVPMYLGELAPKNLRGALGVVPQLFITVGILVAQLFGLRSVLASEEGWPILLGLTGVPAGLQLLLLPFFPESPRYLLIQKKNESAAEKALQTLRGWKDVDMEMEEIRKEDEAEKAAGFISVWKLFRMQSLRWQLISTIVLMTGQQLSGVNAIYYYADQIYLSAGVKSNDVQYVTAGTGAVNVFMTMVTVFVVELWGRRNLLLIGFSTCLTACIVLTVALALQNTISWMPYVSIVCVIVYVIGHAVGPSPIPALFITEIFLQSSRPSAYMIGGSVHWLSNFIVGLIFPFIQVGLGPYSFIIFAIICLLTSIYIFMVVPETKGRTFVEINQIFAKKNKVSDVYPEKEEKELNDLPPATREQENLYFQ
Put plainly: Tryptophan fluorescence quenching of purified rat GLUT5 WT.

Another assay deals with T2, bovine GLUT5 (Bos taurus, UniProt P58353, N51A).
T2 sequence (P58353 with tags, fused parts or gaps N51A): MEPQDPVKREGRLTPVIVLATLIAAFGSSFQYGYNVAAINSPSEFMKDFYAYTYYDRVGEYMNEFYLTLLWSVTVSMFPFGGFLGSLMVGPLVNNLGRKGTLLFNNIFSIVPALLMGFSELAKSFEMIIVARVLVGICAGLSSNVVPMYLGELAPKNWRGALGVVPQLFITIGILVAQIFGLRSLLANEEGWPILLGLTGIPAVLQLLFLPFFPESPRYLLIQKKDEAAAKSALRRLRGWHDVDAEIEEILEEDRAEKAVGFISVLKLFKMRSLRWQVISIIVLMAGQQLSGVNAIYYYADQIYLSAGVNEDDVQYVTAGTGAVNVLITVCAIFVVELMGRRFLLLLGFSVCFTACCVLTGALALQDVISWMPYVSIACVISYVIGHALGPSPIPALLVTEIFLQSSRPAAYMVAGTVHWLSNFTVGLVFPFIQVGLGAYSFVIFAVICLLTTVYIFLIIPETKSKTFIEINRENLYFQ
The essentials: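 Bovine construct (residues 1–473 of 501, N51A deglycosylation) was expressed in S. cerevisiae, solubilised in 1% DDM and bound to Ni-NTA. It was TEV-cleaved and run on SEC in 10 mM Tris-HCl pH 7.5, 150 mM NaCl, 0.09% UDMβ. D-fructose was added sequentially, with 2 min room-temperature incubation after each addition. Trp fluorescence: excitation 295 nm, emission 338 nm.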

A further assay deals with T3, rGLUT5 Q166E (Rattus norvegicus, UniProt P43427, A285T/N50Y/Q166E/T452S).
T3 sequence (P43427 with tags, fused parts or gaps N50Y/Q166E/A285T/T452S): T1 sequence (P43427 with tags, fused parts or gaps N50Y/A285T/T452S) with Q166E
Briefly: Tryptophan fluorescence quenching of purified rat GLUT5 Q166E mutant. The conditions noted are these: rGLUT5 Q166E relative to WT; 40 mM sugar. The essentials:
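Deglycosylated N50Y rat background carried the Q166E mutation, made by PCR mutagenesis and purified as WT (Ni-NTA, SEC in DDM). Protein was used at 0.06 mg/ml in 20 mM Tris pH 7.5, 150 mM NaCl, 0.03% DDM, with or without 5 mM HgCl2 pre-incubation. Single 40 mM D-fructose or D-glucose additions, or increasing D-glucose, were incubated 2 min at room temperature. Readout: excitation 295 nm, 338 nm emission peak; triplicate.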

The target of assay [2] is T4, rGLUT5 with a single tryptophan residue (W419) (Rattus norvegicus, UniProt P43427, N50Y/W191F/W239F/W265F/W275F/W338F/W370F/W70F).
T4 sequence (P43427 with tags, fused parts or gaps N50Y/W70F/W191F/W239F/W265F/W275F/A285T/W338F/W370F/T452S): T1 sequence (P43427 with tags, fused parts or gaps N50Y/A285T/T452S) with W70F, W191F, W239F, W265F, W275F, W338F, W370F
Put plainly: Tryptophan fluorescence quenching of rat GLUT5 single tryptophan. As to conditions: 40 mM sugar. The method in brief:
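Single-Trp rat protein (N50Y plus W70F, W191F, W239F, W265F, W275F, W338F, W370F) was used at 0.06 mg/ml in 20 mM Tris pH 7.5, 150 mM NaCl, 0.03% DDM, with or without 5 mM HgCl2. Sugars were each added at 40 mM final; D-fructose was also added sequentially up to 40 mM. After 2 min at room temperature: excitation 295 nm, emission 338 nm. Kd by non-linear regression; triplicate.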

Regarding `O=C(CO)[C@@H](O)[C@H](O)[C@H](O)CO` [D-fructose], the Kd in assay [1] (Kd, purified rGLUT5 WT (N50Y) in DDM, excitation 295 nm, emission 338 nm, n = 3) is 6 to 9 mM; at bovine GLUT5, 5.5 ± 0.6 mM. For the same molecule, in assay [1] (addition of sugar (40 mM) to rGLUT5), the “quenching of tryptophan fluorescence (in words)” value was “strong quenching”. Further, the “sugar binding (in words)” value at rGLUT5 Q166E is “clearly weakens”.
With `O=C[C@H](O)[C@@H](O)[C@@H](O)[C@H](O)CO` [D-galactose], the “tryptophan quenching (in words)” value in assay [2] is “No tryptophan quenching”.
Regarding `OC[C@H]1OC(O)[C@H](O)[C@@H](O)[C@@H]1O` (stereo partly drawn) [D-glucose], the “tryptophan quenching (in words)” value in assay [2] is “No tryptophan quenching”. For the same molecule, the “sugar binding (in words)” value at rGLUT5 Q166E is recorded as “robust binding”.
With `O=C(CO)[C@H](O)[C@@H](O)[C@@H](O)CO` [L-fructose, reference compound], in assay [2], the “tryptophan quenching (in words)” value is recorded as “No tryptophan quenching”.
